Measurements: ChEMBL document CHEMBL5338774, “Quinazoline-2-Carboxamides as Selective PET Radiotracers for Matrix Metalloproteinase-13 Imaging in Atherosclerosis” (J Med Chem, 2023)

Tests used:
Interstitial collagenase = biological target: T1, Interstitial collagenase (Homo sapiens, UniProt P03956); experiment: Inhibition of human recombinant MMP-1 incubated for 30 mins by fluorescence based analysis
T1 sequence (P03956 whole entry): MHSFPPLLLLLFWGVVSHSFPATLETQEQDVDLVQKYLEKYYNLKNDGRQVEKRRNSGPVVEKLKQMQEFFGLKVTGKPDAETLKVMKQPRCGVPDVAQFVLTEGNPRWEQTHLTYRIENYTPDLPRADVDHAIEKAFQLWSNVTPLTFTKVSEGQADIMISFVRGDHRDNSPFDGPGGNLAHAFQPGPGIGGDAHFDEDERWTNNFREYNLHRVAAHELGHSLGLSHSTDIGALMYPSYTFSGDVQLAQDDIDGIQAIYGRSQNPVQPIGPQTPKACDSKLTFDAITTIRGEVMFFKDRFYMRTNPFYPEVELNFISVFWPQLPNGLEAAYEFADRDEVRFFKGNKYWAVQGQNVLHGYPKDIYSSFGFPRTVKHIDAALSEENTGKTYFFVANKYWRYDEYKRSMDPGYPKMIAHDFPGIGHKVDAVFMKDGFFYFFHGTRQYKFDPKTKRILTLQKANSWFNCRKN

[1] = biological target: 72 kDa type IV collagenase (Homo sapiens, UniProt P08253); experiment: Inhibition of human recombinant MMP-2 incubated for 30 mins by fluorescence based analysis
Chain of 72 kDa type IV collagenase (P08253 whole entry): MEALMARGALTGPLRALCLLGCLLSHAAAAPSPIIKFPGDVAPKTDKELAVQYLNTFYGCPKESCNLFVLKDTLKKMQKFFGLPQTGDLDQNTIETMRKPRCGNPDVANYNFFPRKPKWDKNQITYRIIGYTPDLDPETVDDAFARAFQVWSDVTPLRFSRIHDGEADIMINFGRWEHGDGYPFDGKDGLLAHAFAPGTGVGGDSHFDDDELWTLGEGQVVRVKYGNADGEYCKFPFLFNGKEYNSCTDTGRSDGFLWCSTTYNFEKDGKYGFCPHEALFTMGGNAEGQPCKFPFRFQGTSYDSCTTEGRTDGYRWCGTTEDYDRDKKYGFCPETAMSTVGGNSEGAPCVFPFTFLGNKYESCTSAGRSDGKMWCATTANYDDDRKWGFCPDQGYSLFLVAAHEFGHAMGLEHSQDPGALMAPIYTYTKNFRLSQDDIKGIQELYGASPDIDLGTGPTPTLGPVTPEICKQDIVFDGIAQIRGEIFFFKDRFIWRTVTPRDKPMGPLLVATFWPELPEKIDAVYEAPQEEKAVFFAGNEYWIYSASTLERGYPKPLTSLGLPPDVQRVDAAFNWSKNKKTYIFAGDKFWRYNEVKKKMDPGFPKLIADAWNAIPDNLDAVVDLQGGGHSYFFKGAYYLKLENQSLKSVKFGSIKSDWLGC

Neutrophil collagenase = Neutrophil collagenase (Homo sapiens, UniProt P22894); experiment: Inhibition of human recombinant MMP-8 incubated for 30 mins by fluorescence based analysis
Chain of Neutrophil collagenase (P22894 whole entry): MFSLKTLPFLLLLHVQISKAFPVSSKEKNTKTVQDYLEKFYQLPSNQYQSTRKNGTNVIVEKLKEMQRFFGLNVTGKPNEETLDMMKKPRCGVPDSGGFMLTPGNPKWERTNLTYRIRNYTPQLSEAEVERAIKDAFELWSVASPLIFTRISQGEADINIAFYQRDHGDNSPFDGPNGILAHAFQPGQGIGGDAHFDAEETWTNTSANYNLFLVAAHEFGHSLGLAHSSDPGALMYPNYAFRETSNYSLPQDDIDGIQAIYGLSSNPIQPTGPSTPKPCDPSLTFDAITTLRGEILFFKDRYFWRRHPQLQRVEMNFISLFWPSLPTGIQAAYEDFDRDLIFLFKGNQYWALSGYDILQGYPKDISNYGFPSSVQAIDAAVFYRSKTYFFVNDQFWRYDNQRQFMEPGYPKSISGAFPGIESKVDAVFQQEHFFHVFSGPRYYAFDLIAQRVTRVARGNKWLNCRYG

Collagenase 3 = Collagenase 3 (Homo sapiens, UniProt P45452); experiment: Inhibition of human recombinant MMP-13 using Mca-Lys-Pro-Leu-GlyLeu-Dpa-Ala-Arg-NH2 as substrate preincubated for 30 mins followed by substrate addition by fluorescence based analysis
[2] = biological target: Matrix metalloproteinase-9 (Homo sapiens, UniProt P14780); experiment: Inhibition of human recombinant MMP-9 incubated for 30 mins by fluorescence based analysis
Chain of Matrix metalloproteinase-9 (P14780 whole entry): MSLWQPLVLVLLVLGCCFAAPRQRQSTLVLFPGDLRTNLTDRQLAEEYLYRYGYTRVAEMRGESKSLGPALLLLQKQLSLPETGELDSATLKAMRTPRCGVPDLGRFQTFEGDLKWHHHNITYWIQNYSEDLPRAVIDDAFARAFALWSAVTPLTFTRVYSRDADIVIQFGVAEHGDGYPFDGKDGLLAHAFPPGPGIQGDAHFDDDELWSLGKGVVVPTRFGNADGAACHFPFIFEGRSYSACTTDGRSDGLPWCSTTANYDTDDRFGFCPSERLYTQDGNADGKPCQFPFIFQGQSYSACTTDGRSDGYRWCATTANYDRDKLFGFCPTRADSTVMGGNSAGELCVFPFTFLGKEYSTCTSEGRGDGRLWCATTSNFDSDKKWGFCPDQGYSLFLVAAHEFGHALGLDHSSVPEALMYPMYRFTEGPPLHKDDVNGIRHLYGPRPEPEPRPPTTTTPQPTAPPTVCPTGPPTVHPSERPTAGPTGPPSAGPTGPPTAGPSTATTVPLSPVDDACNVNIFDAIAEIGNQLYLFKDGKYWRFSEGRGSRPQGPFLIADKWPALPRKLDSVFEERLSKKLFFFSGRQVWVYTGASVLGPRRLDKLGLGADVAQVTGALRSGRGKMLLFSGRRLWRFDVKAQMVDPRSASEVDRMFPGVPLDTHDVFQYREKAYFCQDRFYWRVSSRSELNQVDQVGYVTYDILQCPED

Stromelysin-2 = Stromelysin-2 (Homo sapiens, UniProt P09238); experiment: Inhibition of human recombinant MMP-10 using […]-Pro-Lys-Pro-Val-Glu-Nval-Trp-Arg-Lys(Dnp)-NH2 as substrate preincubated for 30 mins followed by substrate addition by fluorescence based analysis
Chain of Stromelysin-2 (P09238 whole entry): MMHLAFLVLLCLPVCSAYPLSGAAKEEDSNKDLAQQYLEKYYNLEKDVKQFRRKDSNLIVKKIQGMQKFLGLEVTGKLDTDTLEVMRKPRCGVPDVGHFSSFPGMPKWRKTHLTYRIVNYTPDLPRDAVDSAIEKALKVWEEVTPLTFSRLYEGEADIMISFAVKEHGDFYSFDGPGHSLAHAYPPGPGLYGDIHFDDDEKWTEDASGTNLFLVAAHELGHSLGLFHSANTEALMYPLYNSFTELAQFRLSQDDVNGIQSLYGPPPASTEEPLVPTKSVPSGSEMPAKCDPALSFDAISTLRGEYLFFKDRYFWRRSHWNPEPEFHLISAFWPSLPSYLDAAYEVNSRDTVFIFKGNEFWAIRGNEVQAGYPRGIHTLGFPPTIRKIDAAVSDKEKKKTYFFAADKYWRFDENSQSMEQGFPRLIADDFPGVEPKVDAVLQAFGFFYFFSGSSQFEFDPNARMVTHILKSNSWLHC

[3] = Stability of compound in 10% EtOH/saline assessed as compound degradation measured upto 75 mins by analytical radio-HPLC analysis; format: physicochemical; details: buffer, 1.25 h
How it was run: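 Radiotracer formulated in 10% EtOH/0.9% saline was held at room temperature up to 75 min. Samples were analysed by analytical radio-HPLC (C18, 0.1 M ammonium formate/ACN gradient, 1 mL·min⁻¹).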

[4] = Drug distribution in western atherogenic diet fed ApoE-/- mouse lung at […], iv administered as bolus injection measured for 30 mins by gamma counter analysis; format: ADME, organism-based; details: in vivo, 0.5 h
How it was run: (§1)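 Diet-fed male ApoE-/- mice (39 ± 5 g, n = 4-6) under 2% isoflurane received radiotracer (~7.5 MBq, 100-200 µL) IV by tail-vein bolus over 30 s. After 30 min, blood was taken by cardiac puncture, then PBS/formalin perfusion and organ dissection. Uptake is decay-corrected %ID normalized to tissue mass (%ID/g).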

[5] = Drug distribution in western atherogenic diet fed ApoE-/- mouse spleen at […], iv administered as bolus injection measured for 30 mins by gamma counter analysis; format: ADME, organism-based; details: in vivo, 0.5 h; how it was run: as §1
[6] = Drug distribution in western atherogenic diet fed ApoE-/- mouse myocardium assessed as myocardial retention at […], iv administered as bolus injection measured for 60 mins by PET analysis; format: ADME, organism-based; details: in vivo, 1 h
How it was run: (§2)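 A 10 min transmission scan preceded tail-vein IV bolus of radiotracer (~7.5 MBq, over 30 s) in diet-fed ApoE-/- mice. Dynamic whole-body PET ran for 60 min (4×15 s, 4×1 min, 11×5 min frames), corrected for attenuation and scatter, 3D-OSEM/MAP reconstruction. Volumetric organ ROIs gave %ID·cc⁻¹ time-activity curves; n = 2 per group.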

[7] = Tmax in western atherogenic diet fed ApoE-/- mouse blood at […], iv administered as bolus injection measured for 60 mins by PET analysis; format: ADME, organism-based; details: in vivo, 1 h; how it was run: as §2
[8] = Drug distribution in western atherogenic diet fed ApoE-/- mouse fat tissue at […], iv administered as bolus injection measured for 30 mins by gamma counter analysis; format: ADME, organism-based, Adipose tissue; details: in vivo, 0.5 h; how it was run: as §1
[9] = Drug distribution in western atherogenic diet fed ApoE-/- mouse liver at […], iv administered as bolus injection measured for 60 mins by PET analysis; format: ADME, organism-based; details: in vivo, 1 h; how it was run: as §2
[10] = Drug distribution in western atherogenic diet fed ApoE-/- mouse aortic plaques at […], iv administered as bolus injection measured for 30 mins by Oil Red O staining based autoradiography; format: ADME, organism-based, Aorta; details: in vivo, 0.5 h
How it was run: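 Male ApoE-/- mice were fed a western atherogenic diet from 8 weeks of age for 13-16 weeks. Radiotracer (~7.5 MBq) was given IV by tail-vein bolus over 30 s. Blocking: unlabelled tracer analogue (2.5 mg/kg; DMA/propylene glycol/PEG400/water) or WAY170523 (7.5 mg/kg; DMSO/PEG400/water), both IV 15 min before. At 30 min, perfused aortae were exposed to a phosphor screen for 10 half-lives (%ID·mm⁻²), with ORO staining.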

[11] = Drug distribution in western atherogenic diet fed ApoE-/- mouse kidney at […], iv administered as bolus injection measured for 60 mins by PET analysis; format: ADME, organism-based; details: in vivo, 1 h; how it was run: as §2
[12] = Drug distribution in western atherogenic diet fed ApoE-/- mouse intestine at […], iv administered as bolus injection measured for 30 mins by gamma counter analysis; format: ADME, organism-based; details: in vivo, 0.5 h; how it was run: as §1
[13] = Drug distribution in western atherogenic diet fed ApoE-/- mouse blood assessed as compound remaining at […], iv administered as bolus injection measured for 30 mins by gamma counter analysis; format: ADME, organism-based; details: in vivo, 0.5 h; how it was run: as §1
[14] = Drug distribution in western atherogenic diet fed ApoE-/- mouse brain at […], iv administered as bolus injection measured for 30 mins by gamma counter analysis; format: ADME, organism-based; details: in vivo, 0.5 h; how it was run: as §1
[15] = Stability in western atherogenic diet fed ApoE-/- mouse plasma assessed as intact compound level at ~75 MBq, iv administered as bolus injection and measured after 30 mins by gamma counter analysis; format: ADME, organism-based; details: read-out: Stability
How it was run: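 Blood was drawn by cardiac puncture into K₂EDTA tubes 30 min after IV radiotracer in diet-fed ApoE-/- mice. Optional IV pretreatment 15 min before: unlabelled analogue 2.5 mg/kg or WAY170523 7.5 mg/kg. Pooled protein-free plasma was spiked with standard and run on radio-HPLC (C18, ammonium formate/ACN). Fractions were collected each minute and gamma-counted to give the parent fraction.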

[16] = Drug distribution in western atherogenic diet fed ApoE-/- mouse kidney at […], iv administered as bolus injection measured for 30 mins by gamma counter analysis; format: ADME, organism-based; details: in vivo, 0.5 h; how it was run: as §1
[17] = Drug distribution in western atherogenic diet fed ApoE-/- mouse muscle tissue at […], iv administered as bolus injection measured for 30 mins by gamma counter analysis; format: ADME, organism-based; details: in vivo, 0.5 h; how it was run: as §1
[18] = Drug distribution in western atherogenic diet fed ApoE-/- mouse stomach at […], iv administered as bolus injection measured for 30 mins by gamma counter analysis; format: ADME, organism-based; details: in vivo, 0.5 h; how it was run: as §1
[19] = Drug distribution in western atherogenic diet fed ApoE-/- mouse myocardium assessed as compound remaining at […], iv administered as bolus injection measured for 30 mins by gamma counter analysis; format: ADME, organism-based; details: in vivo, 0.5 h; how it was run: as §1
[20] = Drug distribution in western atherogenic diet fed ApoE-/- mouse bone at […], iv administered as bolus injection measured for 30 mins by gamma counter analysis; format: ADME, organism-based, Bone element; details: in vivo, 0.5 h; how it was run: as §1
[21] = Drug distribution in western atherogenic diet fed ApoE-/- mouse pancreas at […], iv administered as bolus injection measured for 30 mins by gamma counter analysis; format: ADME, organism-based; details: in vivo, 0.5 h; how it was run: as §1
[22] = Octanol/PBS distribution coefficient, logD of compound at pH 7.4 incubated for 10 mins under shaking condition by gamma counter analysis; format: physicochemical
How it was run: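 Radiotracer partitioning between 1-octanol and 1× PBS at pH 7.4. Mean ± standard error of two independent experiments, each in quadruplicate.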

SMILES	IC50 (Interstitial collagenase)	IC50 [1]	IC50 (Neutrophil collagenase)	IC50 (Collagenase 3)	IC50 [2]	IC50 (Stromelysin-2)	further results
Cc1cc(CNC(=O)c2nc3ccc(F)c(OCCF)c3c(=O)[nH]2)ccc1F	> 10000 nM	> 10000 nM	1200 nM	16 nM	> 10000 nM	3100 nM	
Cc1cc(CNC(=O)c2nc3ccc(F)c(OCCc4ccc(O[11CH3])cc4)c3c(=O)[nH]2)ccc1F							Stability [3]: Stable; Drug uptake [4]: ~ 2 % ID/g; Drug uptake [5]: ~ 2 % ID/g; Drug uptake [6]: < 0.5 %ID/cc; Tmax [7]: 37.5 s; Drug uptake [8]: ~ 2 % ID/g; Drug uptake [9]: 9.3 %ID/cc; Drug uptake [10]: 129.8 %ID.m^-2; Drug uptake [11]: 7.4 %ID/cc; Drug uptake [12]: < 7 % ID/g; Drug uptake [13]: 1.83 % ID/g; Drug uptake [14]: ~ 2 % ID/g; remaining at 0.5 h [15]: 70%; Drug uptake [16]: < 7 % ID/g; Drug uptake [17]: ~ 2 % ID/g; Drug uptake [18]: ~ 2 % ID/g; Drug uptake [19]: ~ 1 % ID/g; Drug uptake [20]: ~ 2 % ID/g; Drug uptake [21]: 3.27 % ID/g; logD at 10 min [22]: 3.76
COc1ccc(CNC(=O)c2nc3ccc(F)c(OCCc4ccc(O)cc4)c3c(=O)[nH]2)cc1	> 10000 nM	> 10000 nM	1500 nM	48 nM	> 10000 nM	6800 nM	
COc1ccc(CCOc2c(F)ccc3nc(C(=O)NCc4ccc(F)c(C)c4)[nH]c(=O)c23)cc1	> 10000 nM	> 10000 nM	780 nM	24 nM	> 10000 nM	9100 nM	
COc1ccc(CCOc2c(F)ccc3nc(C(=O)NCc4ccc(OC)cc4)[nH]c(=O)c23)cc1				113 nM			
COc1cccc(CNC(=O)c2nc3ccc(F)c(F)c3c(=O)[nH]2)c1				118 nM			
Cc1cc(CNC(=O)c2nc3ccc(F)c(OCCc4ccc(O)cc4)c3c(=O)[nH]2)ccc1F	> 10000 nM	> 10000 nM	2200 nM	12 nM	> 10000 nM	6900 nM	
O=C(O)c1ccc(CCOc2c(F)ccc3nc(C(=O)NCc4cccc(O)c4)[nH]c(=O)c23)cc1	> 10000 nM	> 10000 nM	2100 nM	1.3 nM	> 10000 nM	2800 nM	
COc1ccc(CNC(=O)c2nc3ccc(F)c(F)c3c(=O)[nH]2)cc1				313 nM			
